Paper PMC3530929 (Journal of medicinal chemistry, 2012)
“Also recorded” adds a separate entry of the source.

Legend:
[1] = biological target: T1, chymotrypsin-like (CT-L) activity of the 20S proteasome (Oryctolagus cuniculus, UniProt G1T4Q9); test: In vitro CT-L proteasome inhibition, fluorogenic assay; assay type: biochemical, rabbit; details: for IC50: CT-L inhibitory activity IC50, in vitro
T1 sequence (G1T4Q9 60-263): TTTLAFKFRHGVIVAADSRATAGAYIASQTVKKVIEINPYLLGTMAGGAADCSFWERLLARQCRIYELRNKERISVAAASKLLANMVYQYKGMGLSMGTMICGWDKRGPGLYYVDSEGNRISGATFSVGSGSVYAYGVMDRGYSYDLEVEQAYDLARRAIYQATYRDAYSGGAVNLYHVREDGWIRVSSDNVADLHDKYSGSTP

[2] = Stability at room temperature; assay type: physicochemical; details: for stability at room temperature: 1H NMR in deuterated DMSO up to 3 weeks, HPLC and LCMS in tris buffer
[3] = Stability in biological media by HPLC; assay type: physicochemical; details: DMEM and RPMI-1640 without serum, 10 μM, 1% DMSO, 37 °C, 1, 3, 5, 7 days
Method in brief: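 A 1 mM DMSO stock from fresh powder was diluted into serum-free DMEM or RPMI (10 μM final, 1% DMSO), with 5 replicates per medium, and kept at 37 °C. Vials were removed on days 1, 3, 5 and 7, chilled to 0 °C on ice and analysed at once by HPLC. Conditions: C18, 5 μm, 4.6×150 mm, isocratic 35% or 50% CH3CN/water with 0.1% TFA depending on compound, 1 ml/min, 30 min. Peak area was plotted against day.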

[4] = test system: ubiquitinated cellular proteins in MDA-MB-468 cells; test: Ubiquitination by Western blot analysis; assay type: cell-based, human; details: MDA-MB-468, 11 hours, various concentrations
[5] = test system: rabbit 20S proteasome CT-L activity; test: Dialysis using purified rabbit 20S proteasome; assay type: biochemical; details: for mode of CT-L proteasome inhibition (reversible or irreversible): concluded from dialysis; for recovery of CT-L activity during dialysis: dialysis up to 18 h at 4 °C
Method in brief: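 Test compound at 10 μM, or 0.1% DMSO vehicle, was added to rabbit 20S proteasome (1.5 nM final) in 50 mM Tris-HCl pH 7.6 and held 30 min at room temperature. The mixture was dialysed (3,500 MWCO) against assay buffer at 4 °C and sampled at 0, 0.5, 1, 4, 8 and 18 h. CT-L activity was assayed per the earlier method and normalised to the DMSO control.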

[6] = biological target: T2, trypsin-like (T-L) activity of the proteasome (Oryctolagus cuniculus, UniProt G1SWK8); test: In vitro T-L proteasome inhibition, fluorogenic assay; assay type: biochemical, rabbit; details: read-out: T-L inhibition at 10 μM (cells printed ND)
T2 sequence (G1SWK8 1-271): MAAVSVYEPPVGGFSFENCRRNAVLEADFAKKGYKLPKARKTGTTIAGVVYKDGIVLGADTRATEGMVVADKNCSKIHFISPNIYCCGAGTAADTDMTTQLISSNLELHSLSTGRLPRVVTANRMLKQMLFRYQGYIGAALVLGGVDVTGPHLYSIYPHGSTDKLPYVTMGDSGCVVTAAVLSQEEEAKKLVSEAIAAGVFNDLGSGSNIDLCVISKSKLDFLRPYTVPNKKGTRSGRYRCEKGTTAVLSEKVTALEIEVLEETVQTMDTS

## O=S(=O)(Nc1cc(Sc2nnn[nH]2)c(O)c2ccccc12)c1ccc(-c2ccc(F)cc2)cc1 [Compound 15j, N-(3-(1H-tetrazol-5-ylthio)-4-hydroxynaphthalen-1-yl)-4′-fluorobiphenyl-4-sulfonamide]
[1]
  IC50: ~200 nM
[1]; compared with compound 1
  fold improved CT-L inhibitory activity: up to 20 fold

## O=S(=O)(Nc1cc(Sc2nnn[nH]2)c(O)c2ccccc12)c1ccc(Cl)c(Cl)c1 [Compound 36, N-(3-(1H-tetrazol-5-ylthio)-4-hydroxynaphthalen-1-yl)-3,4-dichlorobenzenesulfonamide]
[1]; in vitro
  selectivity CT-L versus T-L (in words): equipotent against CT-L and T-L activities

## O=C(O)CCSc1cc(NS(=O)(=O)c2cccs2)c2ccccc2c1O [Compound 11d, 3-(1-Hydroxy-4-(thiophene-2-sulfonamido)naphthalen-2-ylthio)propanoic acid]
[1]; extended side chain, compared with compound 1
  fold decreased potency (CT-L): 2 fold

## O=S(=O)(Nc1cc(Sc2nnc[nH]2)c(O)c2ccccc12)c1ccc(-c2ccccc2)cc1 [Compound 25]
[2]
  stability at room temperature: stable at room temperature for up to two weeks

## O=S(=O)(Nc1cc(Sc2nnn[nH]2)c(O)c2ccccc12)c1ccc(Oc2ccccc2)cc1 [Compound 15k, N-(3-(1H-tetrazol-5-ylthio)-4-hydroxynaphthalen-1-yl)-4-phenoxybenzenesulfonamide]
[1]; compared with compound 1
  fold improved CT-L inhibitory activity: up to 20 fold
[3]
  stability in biological media (HPLC peak area): stable up to 7 days at 37 °C

## O=S(=O)(Nc1cc(Sc2nnn[nH]2)c(O)c2ccccc12)c1ccc(-c2ccc(C(F)(F)F)cc2)cc1 [Compound 39, N-(3-(1H-tetrazol-5-ylthio)-4-hydroxynaphthalen-1-yl)-4′-(trifluoromethyl)biphenyl-4-sulfonamide]
[4]
  ubiquitination / accumulation of ubiquitinated cellular proteins: concentration-dependent increase in ubiquitination; also recorded: induced the accumulation of ubiquitinated cellular proteins
[5]
  mode of CT-L proteasome inhibition (reversible or irreversible): irreversibly; also recorded: irreversible
  recovery of CT-L activity during dialysis: did not show any recovery
[3]
  stability in biological media (HPLC peak area): stable up to 7 days at 37 °C

## O=S(=O)(Nc1cc(Sc2nnn[nH]2)c(O)c2ccccc12)c1ccc(Cl)cc1 [Compound 35, N-(3-(1H-tetrazol-5-ylthio)-4-hydroxynaphthalen-1-yl)-4-chlorobenzenesulfonamide]
[1]; in vitro
  selectivity CT-L versus T-L (in words): equipotent against CT-L and T-L activities

## O=S(=O)(Nc1cc(Sc2nnn[nH]2)c(O)c2ccccc12)c1cccs1 [Compound 15d, N-(3-(1H-tetrazol-5-ylthio)-4-hydroxynaphthalen-1-yl)thiophene-2-sulfonamide]
[1]; in vitro
  selectivity CT-L versus T-L (in words): more selective for T-L over CT-L

## O=S(=O)(Nc1cc(Sc2nnn[nH]2)c(O)c2ccccc12)c1ccc(-c2ccccc2)cc1 [Compound 15e, N-(3-(1H-tetrazol-5-ylthio)-4-hydroxynaphthalen-1-yl)biphenyl-4-sulfonamide]
[1]
  IC50: ~200 nM
[1]; compared with compound 1
  fold improved CT-L inhibitory activity: up to 20 fold

## O=S(=O)(Nc1cc(Sc2nnn[nH]2)c(O)c2ccccc12)c1ccc(C2CCCCC2)cc1 [Compound 15h, N-(3-(1H-tetrazol-5-ylthio)-4-hydroxynaphthalen-1-yl)-4-cyclohexylbenzenesulfonamide]
[1]
  IC50: ~200 nM
[1]; compared with compound 1
  fold improved CT-L inhibitory activity: up to 20 fold

## O=S(=O)(Nc1cc(Sc2ncn[nH]2)c(O)c2ccccc12)c1ccc(-c2ccc(F)cc2)cc1 [Compound 27, N-(3-(1H-1,2,4-triazol-3-ylthio)-4-hydroxynaphthalen-1-yl)-4′-fluorobiphenyl-4-sulfonamide]
[1]; compared with compound 1
  fold improved CT-L inhibitory activity: up to 20 fold

## O=S(=O)(Nc1cc(Sc2nnn[nH]2)c(O)c2ccccc12)c1ccc(-c2ccccc2)s1 [Compound 15f, N-(3-(1H-tetrazol-5-ylthio)-4-hydroxynaphthalen-1-yl)-5-phenylthiophene-2-sulfonamide]
[1]
  IC50: ~200 nM
[1]; compared with compound 1
  fold improved CT-L inhibitory activity: up to 20 fold
[2]
  stability at room temperature: stable at room temperature for up to two weeks

## O=C(O)CSc1ccc(NS(=O)(=O)c2cccs2)c2ccccc12 [Compound 23, 2-(4-(Thiophene-2-sulfonamido)naphthalen-1-ylthio)acetic acid]
[1]
  IC50: > 100000 nM

## O=C(O)CSc1cc(NS(=O)(=O)c2cccs2)c2ccccc2c1O [Compound 1, 2-(1-Hydroxy-4-(thiophene-2-sulfonamido)naphthalen-2-ylthio)acetic acid]
[6]
  inhibition at 10 µM: < 70%
[5]
  mode of CT-L proteasome inhibition (reversible or irreversible): irreversibly; also recorded: irreversible
  recovery of CT-L activity during dialysis: did not show any recovery
[3]
  stability in biological media (HPLC peak area): stable up to 7 days at 37 °C
[2]
  stability at room temperature: stable at room temperature for up to two weeks
[2]; room temperature, after 2 weeks
  impurities (oxidized material) after 2 weeks: 3–5%

## O=S(=O)(Nc1cc(Sc2ncn[nH]2)c(O)c2ccccc12)c1ccc(Oc2ccccc2)cc1 [Compound 29, N-(3-(1H-1,2,4-triazol-3-ylthio)-4-hydroxynaphthalen-1-yl)-4-phenoxybenzenesulfonamide]
[1]; compared with compound 1
  fold improved CT-L inhibitory activity: up to 20 fold
[1]; in vitro
  selectivity for CT-L over T-L activity: 28 fold
